Source: article PMC6923801 (Journal of medicinal chemistry, 2019)

Key:
human GPR68 = human GPR68 (Homo sapiens, UniProt Q15743); test: GloSensor cAMP assay, proton-mediated Gs-cAMP production at human GPR68; assay type: cell-based; conditions: for Δ: difference of Log(αβ/KB) from that of 1; for Δ / fold increased allosteric activity (log(αβ/KB)) compared to 1 / −Log (KB) / Log (αβ/KB): human GPR68; for Log (α): affinity cooperativity; for Log (α) / Log (β): human GPR68, HEK293T, Gs-cAMP; for Log (α) / −Log (KB) / Log (αβ/KB) / Log (β): mean ± SEM; for −Log (KB): allosteric binding affinity from functional assay; for Log (αβ/KB): allosteric index; for Log (β): efficacy cooperativity; for PAM activity at GPR68: inactive analogues
human GPR68, sequence (Q15743 whole entry): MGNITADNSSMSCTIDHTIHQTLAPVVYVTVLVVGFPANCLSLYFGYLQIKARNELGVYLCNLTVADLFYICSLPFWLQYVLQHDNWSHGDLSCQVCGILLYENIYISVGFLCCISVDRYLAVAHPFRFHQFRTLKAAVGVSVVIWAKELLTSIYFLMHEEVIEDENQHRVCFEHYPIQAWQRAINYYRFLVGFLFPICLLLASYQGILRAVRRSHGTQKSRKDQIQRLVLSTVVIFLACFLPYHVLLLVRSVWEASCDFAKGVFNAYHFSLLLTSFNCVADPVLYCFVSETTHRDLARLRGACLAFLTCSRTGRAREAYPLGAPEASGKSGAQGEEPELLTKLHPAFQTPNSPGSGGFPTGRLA
Summary of the method: (§1)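 HEK293T cells were transiently transfected with receptor and GloSensor cAMP plasmids, overnight (16–20 h). Cells were plated on poly-L-Lys in DMEM + 1% dFBS for 6–24 h, then loaded with 3.5 mM luciferin (HBSS, 20 mM TAPS, pH 8.40) for 1 h at 37 °C. Drug was applied in Ca/Mg-free HBSS pH buffers (MES 5.60–6.70, HEPES 6.80–8.20, TAPS 8.30–8.60) with 10 μM Ro 20-1724. Luminescence was read at 20–30 min.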

mouse GPR68 = mouse GPR68 (Mus musculus, UniProt Q8BFQ3); test: GloSensor cAMP assay at mouse GPR68; assay type: cell-based; conditions: for Δ: difference of Log(αβ/KB) at mouse GPR68 from the corresponding values at human GPR68
mouse GPR68, sequence (Q8BFQ3 whole entry): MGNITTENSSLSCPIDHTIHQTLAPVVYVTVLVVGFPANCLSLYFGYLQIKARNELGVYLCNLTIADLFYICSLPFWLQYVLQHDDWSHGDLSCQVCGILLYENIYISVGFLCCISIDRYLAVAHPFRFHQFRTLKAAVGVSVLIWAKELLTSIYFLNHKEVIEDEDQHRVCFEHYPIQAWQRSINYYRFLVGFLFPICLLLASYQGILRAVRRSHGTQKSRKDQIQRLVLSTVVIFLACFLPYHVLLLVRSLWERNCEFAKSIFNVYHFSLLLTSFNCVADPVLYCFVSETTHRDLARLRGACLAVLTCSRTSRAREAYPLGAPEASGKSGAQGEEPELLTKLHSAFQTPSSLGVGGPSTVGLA
Summary of the method: as §1

GPR4 [1] = target: T1, GPR4 (Homo sapiens, UniProt P46093); test: GloSensor cAMP assay at GPR4; assay type: cell-based; conditions: proton concentration-response with increasing modulator
T1 sequence (P46093 whole entry): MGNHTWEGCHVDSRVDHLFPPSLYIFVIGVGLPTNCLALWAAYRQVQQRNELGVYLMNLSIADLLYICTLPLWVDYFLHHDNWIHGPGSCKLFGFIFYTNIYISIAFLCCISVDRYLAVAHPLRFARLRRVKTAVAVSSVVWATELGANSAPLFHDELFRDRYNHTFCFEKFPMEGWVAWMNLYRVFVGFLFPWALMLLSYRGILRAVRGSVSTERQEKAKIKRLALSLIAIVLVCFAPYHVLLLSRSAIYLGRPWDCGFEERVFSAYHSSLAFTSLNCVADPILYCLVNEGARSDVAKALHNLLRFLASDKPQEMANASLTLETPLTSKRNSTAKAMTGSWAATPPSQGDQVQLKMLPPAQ
Summary of the method: as §1

GPR65 [2] = target: T2, GPR65 (Homo sapiens, UniProt Q8IYL9); test: GloSensor cAMP assay at GPR65; assay type: cell-based; conditions: proton concentration-response with increasing modulator
T2 sequence (Q8IYL9 whole entry): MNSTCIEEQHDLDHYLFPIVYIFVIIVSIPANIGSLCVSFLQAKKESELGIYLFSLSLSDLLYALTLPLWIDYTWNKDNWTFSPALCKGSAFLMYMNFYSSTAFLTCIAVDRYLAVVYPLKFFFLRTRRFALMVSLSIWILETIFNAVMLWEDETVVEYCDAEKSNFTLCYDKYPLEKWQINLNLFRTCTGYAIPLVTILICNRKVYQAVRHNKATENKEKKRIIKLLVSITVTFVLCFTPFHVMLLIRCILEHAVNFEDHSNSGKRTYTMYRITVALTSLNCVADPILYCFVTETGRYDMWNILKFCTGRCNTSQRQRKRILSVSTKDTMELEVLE
Summary of the method: as §1

5-HT2B receptors = 5-HT2B receptors (Homo sapiens, UniProt P41595); test: Calcium release functional assay at 5-HT2B receptors; assay type: cell-based
5-HT2B receptors, sequence (P41595 whole entry): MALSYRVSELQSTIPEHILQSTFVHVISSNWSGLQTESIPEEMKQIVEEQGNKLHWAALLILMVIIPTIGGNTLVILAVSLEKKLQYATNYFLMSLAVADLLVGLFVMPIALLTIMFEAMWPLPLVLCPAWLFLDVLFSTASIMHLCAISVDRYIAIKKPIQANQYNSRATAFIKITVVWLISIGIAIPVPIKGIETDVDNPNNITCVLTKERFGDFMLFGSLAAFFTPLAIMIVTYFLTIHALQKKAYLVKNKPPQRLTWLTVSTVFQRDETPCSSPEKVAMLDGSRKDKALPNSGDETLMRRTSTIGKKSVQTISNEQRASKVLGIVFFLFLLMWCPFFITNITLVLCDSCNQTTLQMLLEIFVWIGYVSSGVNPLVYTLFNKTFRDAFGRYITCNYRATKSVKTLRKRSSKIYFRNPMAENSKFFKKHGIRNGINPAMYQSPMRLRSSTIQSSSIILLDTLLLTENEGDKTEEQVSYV
Summary of the method: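 HEK293 cells stably expressing 5-HT2B were plated in DMEM with 1% dFBS overnight (16–20 h). They were loaded with Fluo-4 Direct dye for 1 h at 37 °C in HBSS with 20 mM HEPES and 2.5 mM probenecid, pH 7.40. Drug dilutions contained 1 mg/mL BSA and 0.1 mg/mL ascorbic acid. Fluorescence was read 1/s for 2 min, with 10 s baseline. Read-out was peak fold of basal within the first minute.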

[3] = system: human GPCRome (318 GPCRs); test: PRESTO-Tango GPCRome off-target agonist screen; assay type: cell-based; conditions: 1 μM
Summary of the method: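 HTLA cells were plated in DMEM + 2% dFBS overnight, then transfected overnight with receptor Tango constructs (15 ng/well) by in-plate PEI. Test compound was added without medium change and left overnight. Bright-Glo luminescence was read after 20 min at room temperature and expressed as fold of basal, using quadruplicate basal and sample wells. Controls were D2 with 100 nM quinpirole and untransfected cells.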

[4] = target: atypical chemokine receptor 3 (ACKR3) (Homo sapiens, UniProt P25106); test: Tango arrestin recruitment concentration response, ACKR3; assay type: cell-based
atypical chemokine receptor 3 (ACKR3), sequence (P25106 whole entry): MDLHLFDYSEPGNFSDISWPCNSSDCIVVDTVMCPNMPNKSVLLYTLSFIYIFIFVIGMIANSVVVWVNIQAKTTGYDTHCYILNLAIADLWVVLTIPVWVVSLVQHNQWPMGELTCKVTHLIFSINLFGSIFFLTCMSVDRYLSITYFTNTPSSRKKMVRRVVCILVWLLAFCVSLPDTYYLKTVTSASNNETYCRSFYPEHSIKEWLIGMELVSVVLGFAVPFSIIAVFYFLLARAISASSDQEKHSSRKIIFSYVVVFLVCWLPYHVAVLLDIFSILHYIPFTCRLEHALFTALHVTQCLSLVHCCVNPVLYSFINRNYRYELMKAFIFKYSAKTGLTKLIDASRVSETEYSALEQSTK
Summary of the method: (§2)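 HTLA cells were transfected overnight with receptor DNA in DMEM + 10% FBS, then plated on poly-L-Lys in DMEM + 1% dFBS. Test compound was added 6 h later and incubated overnight (16–20 h). After removal of medium, Bright-Glo reagent was added and luminescence counted.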

[5] = system: 48 common GPCRs, ion channels, and transporters; test: Radioligand binding panel of 48 common drug targets
Summary of the method: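 Binding profiling was done by the NIMH PDSP. Targets were first tested at 10 μM in quadruplicate. pKi values were determined for targets with ≥50% inhibition, from at least three independent assays, each in triplicate.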

MT1 receptor = MT1 receptor (Homo sapiens, UniProt P48039); test: Tango arrestin recruitment concentration response, MT1; assay type: cell-based
MT1 receptor, sequence (P48039 whole entry): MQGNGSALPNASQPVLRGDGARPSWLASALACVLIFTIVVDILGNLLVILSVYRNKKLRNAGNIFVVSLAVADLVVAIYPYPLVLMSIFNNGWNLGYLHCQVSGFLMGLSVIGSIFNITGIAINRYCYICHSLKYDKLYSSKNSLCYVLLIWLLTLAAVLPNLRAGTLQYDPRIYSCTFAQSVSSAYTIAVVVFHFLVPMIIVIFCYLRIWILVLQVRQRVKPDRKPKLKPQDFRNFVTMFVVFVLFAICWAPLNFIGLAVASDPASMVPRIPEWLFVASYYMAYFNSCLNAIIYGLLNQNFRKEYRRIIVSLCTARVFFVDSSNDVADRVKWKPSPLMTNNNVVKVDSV
Summary of the method: as §2

[6] = Mouse pharmacokinetic study; assay type: in vivo; conditions: mice, single 25 mg/kg IP
Summary of the method: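 Nine male Swiss Albino mice received one intraperitoneal dose of 25 mg/kg. Vehicle was 5% N-methyl-2-pyrrolidone, 5% Solutol HS-15 and 90% normal saline. Plasma and brain were sampled at 0.5, 1.0 and 2.0 h. Concentrations are averages of three mice per time point ± SEM.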

GPR4 [7] = target: T1, GPR4; conditions: cited from earlier work
GPR65 [8] = target: T2, GPR65; conditions: cited from earlier work

Question: Which results are given for `Nc1nc(NCCCc2ccccc2)nc(-c2cc(Cl)ccc2CO)n1` [Compound 78, (2-(4-Amino-6-((3-phenylpropyl)amino)-1,3,5-triazin-2-yl)-4-chlorophenyl)methanol]?
Answer: Kb (human GPR68): 4.47 µM; Δ (human GPR68): 1.07; fold increased allosteric activity (log(αβ/KB)) compared to 1 (human GPR68): approximately 10 fold; Kb (mouse GPR68): 13.8 µM; Δ (mouse GPR68): −0.40; PAM activity at GPR4 (GPR4 [1]): no effect or weak activity only at high concentrations; PAM activity at GPR65 (GPR65 [2]): no effect or weak activity only at high concentrations; agonist activity at 5-HT2B receptors (5-HT2B receptors): no agonist activity; off-target agonist activity at human GPCRome [3]: agonist activity at an atypical chemokine receptor 3 (ACKR3); agonist type at ACKR3 [4]: full agonist activities

Question: For `CC(=O)c1cccc(-c2nc(N)nc(NCc3ccccc3)n2)c1` [Compound 21, 1-(3-(4-Amino-6-(benzylamino)-1,3,5-triazin-2-yl)phenyl)ethan-1-one], which “Log (α)” value (human GPR68) is on record?
Answer: The value was “Inactive”.

Question: What about the “−Log (KB)” value (human GPR68) of the same compound?
Answer: The value was “Inactive”.

Question: And the “Log (αβ/KB)” value (human GPR68)?
Answer: Its value is “Inactive”.

Question: And the Δ (human GPR68)?
Answer: Its Δ is “Inactive”.

Question: And the “Log (β)” value (human GPR68)?
Answer: The value was “Inactive”.

Question: And the “PAM activity at GPR68” value (human GPR68)?
Answer: The value was “do not show PAM activity”.

Question: And the “off-target agonist activity at human GPCRome” value (“off-target agonist activity” for short) [3]?
Answer: Its value is “no off-target agonist activity”.

Question: And the “binding affinity to common drug targets” value [5]?
Answer: The value was “minimal binding affinities”.

Question: For `Nc1nc(NCCc2ccccc2)nc(-c2cc(Cl)ccc2CO)n1` [Compound 77, (2-(4-Amino-6-(phenethylamino)-1,3,5-triazin-2-yl)-4-chlorophenyl)methanol], which Kb (human GPR68) is on record?
Answer: Its Kb is 7.24 µM.

Question: And the Δ (human GPR68)?
Answer: Its Δ is 0.95.

Question: And the “fold increased allosteric activity (log(αβ/KB)) compared to 1” value (human GPR68)?
Answer: Its value is “approximately 10 fold”.

Question: And the Kb (mouse GPR68)?
Answer: Its Kb is 19.1 µM.

Question: What about the Δ (mouse GPR68) of the same compound?
Answer: Its Δ is −0.34.

Question: And the “PAM activity at GPR4” value (GPR4 [1])?
Answer: The value was “no effect or weak activity only at high concentrations”.

Question: What about the “PAM activity at GPR65” value (GPR65 [2]) of the same compound?
Answer: Its value is “no effect or weak activity only at high concentrations”.

Question: And the “agonist activity at 5-HT2B receptors” value (5-HT2B receptors)?
Answer: The value was “no agonist activity”.

Question: What about the “off-target agonist activity” value [3] of the same compound?
Answer: The value was “agonist activity at an atypical chemokine receptor 3 (ACKR3)”.

Question: What about the “agonist type at ACKR3” value [4] of the same compound?
Answer: Its value is “full agonist activities”.

Question: With `CN(C)c1nc(NCc2ccccc2)nc(-c2ccccc2CO)n1` [Compound 7, (2-(4-(Benzylamino)-6-(dimethylamino)-1,3,5-triazin-2-yl)-phenyl)methanol] as the compound, how does the “Log (α)” value (human GPR68) read?
Answer: The value was “Inactive”.

Question: And the “−Log (KB)” value (human GPR68)?
Answer: The value was “Inactive”.

Question: What about the “Log (αβ/KB)” value (human GPR68) of the same compound?
Answer: The value was “Inactive”.

Question: And the Δ (human GPR68)?
Answer: The Δ was “Inactive”.

Question: What about the “Log (β)” value (human GPR68) of the same compound?
Answer: The value was “Inactive”.

Question: And the “PAM activity at GPR68” value (human GPR68)?
Answer: Its value is “do not show PAM activity”.

Question: And the “off-target agonist activity” value [3]?
Answer: The value was “no off-target agonist activity”.

Question: And the “binding affinity to common drug targets” value [5]?
Answer: The value was “minimal binding affinities”.

Question: For `Nc1nc(NCc2ccc(Oc3ccccc3)cc2)nc(-c2c(F)cccc2CO)n1` [Compound 71, (2-(4-Amino-6-((4-phenoxybenzyl)amino)-1,3,5-triazin-2-yl)-3-fluorophenyl)methanol], which Kb (human GPR68) is on record?
Answer: Its Kb is 1.41 µM.

Question: And the Δ (human GPR68)?
Answer: Its Δ is 1.52.

Question: And the “fold increased allosteric activity (log(αβ/KB)) compared to 1” value (human GPR68)?
Answer: The value was 33 fold.

Question: What about the Kb (mouse GPR68) of the same compound?
Answer: The Kb was 7.59 µM.

Question: What about the “PAM activity at GPR4” value (GPR4 [1]) of the same compound?
Answer: The value was “no PAM activity”.

Question: And the “PAM activity at GPR65” value (GPR65 [2])?
Answer: The value was “weak potentiation of proton activity at GPR65 only at high concentrations”.

Question: What about the “agonist activity at 5-HT2B receptors” value (5-HT2B receptors) of the same compound?
Answer: Its value is “no agonist activity”.

Question: What about the “off-target agonist activity” value [3] of the same compound?
Answer: Its value is “agonist activity only at the MT1 and MT2 receptors”.

Question: And the “agonist type at MT1” value (MT1 receptor)?
Answer: Its value is “weak full agonist”.

Question: What about the bioavailability [6] of the same compound?
Answer: The bioavailability was “bioavailable”.

Question: What about the blood-brain barrier penetration [6] of the same compound?
Answer: The blood-brain barrier penetration was “can readily cross the BBB”.

Question: And the clinical signs [6]?
Answer: The clinical signs was “no clinical signs observed”.

Question: What about the “time high exposure levels in plasma and brain were maintained” value [6] of the same compound?
Answer: The value was 2 h.

Question: With `Nc1nc(NCc2ccccc2)nc(-c2ccccc2CO)n1` [Compound 1] as the compound, how does the Kb (human GPR68) read?
Answer: Its Kb is 44.7 µM.

Question: What about the Δ (human GPR68) of the same compound?
Answer: The Δ was 0.00.

Question: What about the Kb (mouse GPR68) of the same compound?
Answer: Its Kb is 74.1 µM.

Question: What about the Δ (mouse GPR68) of the same compound?
Answer: Its Δ is −0.34.

Question: What about the “activity at GPR4” value (GPR4 [7]) of the same compound?
Answer: Its value is “no activity”.

Question: And the “activity at GPR65” value (GPR65 [8])?
Answer: Its value is “no activity”.
